Screens as filed in PubChem.
Only some compounds are listed: those with a hit (about 5.2% of all), similar ones and a draw of the others.
ZTA DNA inh – ZTA (EBV) inhibition in EBNA-1 counter-screen. P03206. ZTA-DNA binding, fluorescence polarization. inhibition, % at 11 µM. 320,000 tested, 0.15% active. AID 2234; in the data active = inhibition above about 33%
Target sequence (P03206 whole entry, looked up): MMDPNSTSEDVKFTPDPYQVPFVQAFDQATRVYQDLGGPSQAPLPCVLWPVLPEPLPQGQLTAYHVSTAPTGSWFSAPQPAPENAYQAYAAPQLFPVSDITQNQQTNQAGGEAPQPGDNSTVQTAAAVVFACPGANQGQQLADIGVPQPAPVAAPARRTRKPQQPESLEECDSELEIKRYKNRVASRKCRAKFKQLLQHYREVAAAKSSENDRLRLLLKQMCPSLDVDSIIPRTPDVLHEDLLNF
core dimer inh – HCV core protein dimerization inhibition; TR-FRET GST/Flag-core106 dimerization, 1536-well; inhibition, % at 5 µM; 300,000 tested, 0.33% active;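 active = inhibition above the mean of all tested compounds plus 3 SD, set per screening campaign, cut at about 45% in these data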
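Assay system: tagged HCV core106 pair (GST and Flag); medium: KF-containing HEPES buffer, pH 7.45, DTT, CHAPS, BSA; also added: Eu donor and XL665 acceptor anti-tag antibodies; dosing: 5 µM single dose; timing: compound-protein-antibody incubation 4 h at 22.5 °C; signal: TR-FRET 671 and 617 nm emission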
ALR inh – human ALR oxidase inhibition via reduced H2O2; AID 485317; 290,000 tested, 3.8% active; inhibition, % (no concentration beside the values); purified ALR, DTT oxidation, H2O2 HRP-luminol luminescence;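 active = mean replicate inhibition above about 79%, with every replicate also reaching it, limit read from the data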
Target sequence (P55789 whole entry, looked up): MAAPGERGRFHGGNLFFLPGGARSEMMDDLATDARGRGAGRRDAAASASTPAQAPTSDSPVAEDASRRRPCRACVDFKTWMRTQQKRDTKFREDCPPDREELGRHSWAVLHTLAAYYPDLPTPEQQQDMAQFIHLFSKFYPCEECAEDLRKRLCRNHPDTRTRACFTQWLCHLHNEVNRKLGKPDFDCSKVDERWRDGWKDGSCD
HCV NS3 hel inh – HCV NS3 helicase inhibition; NS3 helicase DNA unwinding, Cy5 molecular beacon fluorescence; inhibition, % at 10.9 µM; 290,000 tested, 0.56% active; AID 1800;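 active = inhibition above the mean of all tested compounds plus 3 SD, set per campaign, cut at about 35% in these data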
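test system = hepatitis C virus NS3 helicase domain fragment enzyme | reagent = annealed dual-labelled DNA beacon duplex, ATP-started | times = 1 h at 25 °C | detection = Cy5 fluorescence, 0 and 60 min reads | read-out basis = percent inhibition from t60/t0 fluorescence ratio | control set = DMSO and thioflavine S | replication = one well per compound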
EBNA-1 inhibitor – blocks EBNA-1 binding to DNA | EBNA-1 DNA binding, fluorescence polarization | inhibition, % at 14.8 µM | 300,000 tested, 0.34% active | AID 1950; in the data active = inhibition above about 28%
M18AAP inhibitor – blocks P. falciparum M18 aspartyl aminopeptidase; recombinant PfM18AAP, H-Glu-NHMec fluorogenic cleavage; inhibition, % at 7.35 µM; 290,000 tested, 1.2% active; AID 1822;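 active = inhibition above the campaign mean inhibition over all tested compounds plus 3 SD, cut at about 28% in these data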
Each line names hits and unclear results; the compound was inactive in the other large screens.

C#CCOCCOCCOCCNc1nc(N2CCN(C(=O)CCCCCCCCCCNC(=O)[C@H](CCCCN)n3cc(C[C@@H](C)CC)nn3)CC2)nc(N2CCN(C(=O)CCCCCCCCCCNC(=O)[C@H](CCCCN)n3cc(C[C@@H](C)CC)nn3)CC2)n1	ZTA DNA inh 91 (no result: HCV NS3 hel inh, M18AAP inhibitor)
OCC[C@H]1C[C@H](O)[C@@H](O)[C@@]2(OCCCc3ccccc32)O1	none (no result: ALR inh, HCV NS3 hel inh, M18AAP inhibitor)
CC1=[N+](C)N(c2ccccc2)C(=O)C1N=Cc1c(Cl)cccc1Cl (stereo not given)	none
CCCC(=O)NC(c1ccc(Cl)cc1Cl)c1ccc2cccnc2c1O (stereo not given)	none
NS(=O)(=O)c1ccc(SCc2ccccc2)nc1	none (no result: HCV NS3 hel inh, M18AAP inhibitor)
CN(C)c1ccc(C(=S)N2CCNCC2)cc1	ALR inh 99
Cc1nnc(N2C(=O)C(O)=C(C(=O)c3ccco3)C2c2ccc(C(C)C)cc2)s1 (stereo not given)	ALR inh 97
O=C(N=C1SC2CS(=O)(=O)CC2N1CCc1ccc(F)cc1)C1CCCCC1 (stereo not given)	none
COC(=O)[C@@]12CCCCN1[C@H](c1ccc(-c3ccc4c(c3)OCO4)cc1)[C@H]1C(=O)N(C)C(=O)[C@H]12	none (no result: ZTA DNA inh, core dimer inh, HCV NS3 hel inh, EBNA-1 inhibitor, M18AAP inhibitor)
O=C(COC(=O)c1ccc(S(=O)(=O)C(F)F)cc1)Nc1cccnc1Cl	none (no result: HCV NS3 hel inh, M18AAP inhibitor)
CCn1c(=O)c(=O)[nH]c2cc(C(=O)NC(C)c3ccc(S(N)(=O)=O)cc3)ccc21 (stereo not given)	ALR inh 97
COc1cc(OC)c2c(c1)OC(c1ccc(OC)c(OC)c1)C(O)C2=O (stereo not given)	none (no result: ALR inh)
COc1cccc(NC(=O)CSc2ncc(S(=O)(=O)c3ccccc3)c(=O)[nH]2)c1	ALR inh inconclusive
Cc1ccc2sc(N(CCCN(C)C)C(=O)CCS(=O)(=O)c3ccccc3)nc2c1C	ALR inh 98
CC(=O)N1CCC(C(=O)Nc2ccc(S(=O)(=O)NCCc3ccccc3)cc2)CC1	none
Cn1ccc(C(=O)Nc2sc3c(c2C(N)=O)CCCCC3)n1	ALR inh inconclusive, M18AAP inhibitor 38
CC(=O)Nc1cccc(-c2csc(Nc3ccc(Cl)cn3)n2)c1	ALR inh 98
COc1cc(/C=C/C(=O)OC2CC3CCC2(C)C3(C)C)ccc1O (stereo not given)	ALR inh inconclusive (no result: HCV NS3 hel inh, M18AAP inhibitor)
CN(C)c1ccc2nc3ccc(=[N+](C)C)cc-3sc2c1	ALR inh 99, EBNA-1 inhibitor active (no result: ZTA DNA inh)
CCOc1ccccc1OCC(=O)Nc1ccc2[nH]c(=O)[nH]c2c1	none (no result: core dimer inh, ALR inh, HCV NS3 hel inh, EBNA-1 inhibitor, M18AAP inhibitor)
CC(=O)NS(=O)(=O)c1ccc(NC(=O)c2cc(-c3ccc(C)c(C)c3)nc3ccccc23)cc1	ALR inh 97.4
CCC1CN(C(=O)N2CCC(C(=O)NCc3ccco3)CC2)c2cc(C)ccc2O1 (stereo not given)	none
CCCCN(C(=O)C(C)Oc1ccc(Br)cc1)c1c(N)n(Cc2ccccc2)c(=O)[nH]c1=O (stereo not given)	none
COC(=O)c1ccc(CSc2nc3c(cnn3-c3ccc(C)cc3)c(=O)[nH]2)o1	none
Cc1ccc(C(=O)CSc2ccc(-c3ccccc3)nn2)cc1	none
CCCc1cc(=O)oc2cc(OCC(=O)Nc3ccc(S(N)(=O)=O)cc3)ccc12	none
Cc1c(C(=O)O)sc2[nH]c(=O)n(Cc3ccccc3)c(=O)c12	none (no result: ALR inh)
CCCCN1C(=O)C2Cc3c([nH]c4ccccc34)CN2C1=S (stereo not given)	ALR inh 89
CCCCn1c2ccc(F)cc2c2nnc(NN)nc21	none
O=c1c(Cl)cc(Cl)nn1-c1ccccc1	ALR inh 98
C[C@@H]1O[C@@H](O[C@@H]2[C@@H](O)[C@H](OCCc3ccc(O)c(O)c3)O[C@H](CO)[C@H]2OC(=O)/C=C/c2ccc(O)c(O)c2)[C@H](O)[C@H](O)[C@H]1O	ALR inh 98.4 (no result: ZTA DNA inh, core dimer inh, HCV NS3 hel inh, EBNA-1 inhibitor, M18AAP inhibitor)
CCOC(=O)N1CCN(C2CCCN(C(=O)c3ccccc3N(C)C)C2)CC1 (stereo not given)	none
Cc1ccccc1C(=O)Nc1ccc(C(=O)N/N=C/c2ccncc2)cc1	none
CCN(CC)c1ccc(CN2CCCCCC2)cc1	ALR inh 98
CN(C)/N=C/c1ccc(Sc2ccccc2[N+](=O)[O-])o1	ALR inh 92
Cc1ccsc1C(=O)N(CC(C)C)c1c(N)n(Cc2ccccc2)c(=O)[nH]c1=O	none
Cc1cccc(NCc2ccc(Br)cc2)n1	none
O=C(COC(=O)C1=NN(c2ccccc2)C(=O)CC1)Nc1nc(-c2ccc(F)cc2)cs1	none (no result: ZTA DNA inh, core dimer inh, HCV NS3 hel inh, EBNA-1 inhibitor, M18AAP inhibitor)
COc1cc(/C=C/C(=O)O)cc(S(=O)(=O)Nc2ccc3c(c2)OCO3)c1OC	none
Cc1cc(C)n2nc(SC(C)C(=O)NC3CCCCC3C)nc2n1 (stereo not given)	none (no result: HCV NS3 hel inh, M18AAP inhibitor)
Nc1ncc(Br)cc1S(=O)(=O)Nc1cc(C(F)(F)F)cc(C(F)(F)F)c1	none
CC1(CCC(=O)N2CCCC(Nc3ccc(F)cc3)C2)CC1 (stereo not given)	ALR inh 98
CN(C)c1nc(=NCc2ccco2)ss1	M18AAP inhibitor 46.5
CC1Cc2ccccc2N1C(=O)NC1CC(=O)N(c2ccc3c(c2)OCCO3)C1 (stereo not given)	none
CC(=O)c1c(C)[nH]c(C(=O)NCCc2ccccc2)c1C	ALR inh 100
CCOC(=O)c1c(NC(=O)CSc2n[nH]c(-c3ccco3)n2)sc(C)c1C	M18AAP inhibitor 31
COc1cc(C=C2C(=O)c3ccccc3C2=O)cc(OC)c1OC	ALR inh 97.4
COc1cccc(N2CC(C(=O)Nc3nnc(SCc4ccccn4)s3)CC2=O)c1 (stereo not given)	none
Cc1cc(C(=O)N2CCN(c3ncccn3)CC2)nn1C	none
CCN(CC)CCCN=Cc1c(-c2ccccc2)[nH]n(-c2nc3ccccc3s2)c1=O	ALR inh 98
O=C(CSc1nnc(CNC(=O)c2cccs2)o1)Nc1cccc(Cl)c1	ALR inh 98
Cc1cc([N+](=O)[O-])nn1CC(=O)NNC(=S)Nc1ccc([N+](=O)[O-])cc1	none
O=C(O)c1ccc2c(c1)C(=O)N(Cc1ccc3c(c1)OCO3)C2=O	ALR inh 87.0
Cc1cccc(C(=O)N2CCCC(N3CCN(c4ccccc4)CC3)C2)n1 (stereo not given)	ALR inh 98
CC1(C)CC(=O)C2=C(C1)Nc1ccccc1NC2c1nc2ccccc2[nH]1 (stereo not given)	ALR inh 98
O=C(CNc1cc(S(=O)(=O)N2CCOCC2)ccc1NCC1CCCO1)Nc1cccc(F)c1 (stereo not given)	M18AAP inhibitor 29
C/C(=N\NC(=O)CSc1nc2ccccc2o1)c1ccc(O)cc1	ALR inh 99
Cc1oc(-c2ccc(Cl)cc2)nc1CN1CCCC(C(=O)NCCCN2CCCC2=O)C1 (stereo not given)	none
CSc1ncccc1C(=O)Nc1nccs1	none (no result: ALR inh)
Cc1ccc(-c2nc3ncccn3c2Nc2ccc3c(c2)OCO3)o1	ALR inh 99
CCOC(=O)C1=C(CN2CCN(C(=O)c3ccco3)CC2)NC(=O)NC1c1ccc(OC)cc1 (stereo not given)	none
O=C(N/N=C(/CC(=O)c1cccs1)C(F)(F)F)c1ccc(O)cc1	ALR inh 80.3
Cc1ccc(SCC(=O)OCc2csc(CC(=O)Nc3ccccc3C)n2)cc1C	ALR inh 99 (no result: core dimer inh, HCV NS3 hel inh, EBNA-1 inhibitor, M18AAP inhibitor)
CN(Cc1ccccc1)C(=O)CN1CCN(S(=O)(=O)c2ccc(Cl)c(Cl)c2)CC1	none (no result: core dimer inh, HCV NS3 hel inh, EBNA-1 inhibitor, M18AAP inhibitor)
Nc1nc2nc[nH]c2c(=O)[nH]1	none (no result: HCV NS3 hel inh, M18AAP inhibitor)
CCOC(=O)c1sc(NC(=O)CN2CC(C)OC(C)C2)nc1C (stereo not given)	none (no result: ALR inh)
Cc1ccc(NC2CCCN(C(=O)CCc3ccncc3)C2)cc1C (stereo not given)	ALR inh 98 (no result: ZTA DNA inh, core dimer inh, EBNA-1 inhibitor)
